Reference: ChEMBL document CHEMBL4219021, “Discovery of a Small-Molecule Degrader of Bromodomain and Extra-Terminal (BET) Proteins with Picomolar Cellular Potencies and Capable of Achieving Tumor Regression” (J Med Chem, 2018)
Active and inactive are the calls of the source.

Key:
RS4-11 = assay: Induction of cell cycle arrest in human RS4:11 cells after 24 hrs by propidium iodide staining based flow cytometry; format: functional
Outline: (§1)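 RS4;11 or MOLM-13 cells treated with compound for 24 h, then analyzed by flow cytometry. Cell cycle read by propidium iodide staining and apoptosis by annexin V/propidium iodide staining.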

MOLM-13 [1] = assay: Induction of cell cycle arrest in human MOLM13 cells after 24 hrs by propidium iodide staining based flow cytometry; format: functional; outline: as §1
[2] = biological target: T1, Protein cereblon/Bromodomain-containing protein 3/Cullin-4A (Homo sapiens) (UniProt Q15059+Q96SW2+Q13619); assay: Induction of cereblon/cullin 4A-mediated BRD3 degradation in human RS4:11 cells at 1 nM after 3 hrs in presence of cereblon inhibitor lenalidomide by Western blot method; format: cell-based
[3] = Drug metabolism in mouse liver microsomes assessed as metabolite m1 formation at 10 uM after 20 to 40 mins in presence of beta-NADPH […]; format: ADME, microsome
[4] = biological target: T2, Protein cereblon/Bromodomain-containing protein 2/Cullin-4A (Homo sapiens) (UniProt P25440+Q96SW2+Q13619); assay: Induction of cereblon/cullin 4A-mediated BRD2 degradation in human RS4:11 cells at 0.1 nM after 24 hrs by Western blot method; format: cell-based
Outline: (§2)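 RS4;11 cells (2 × 10⁶/well) treated for 24 h at the indicated concentrations. Lysed in RIPA with protease inhibitors and immunoblotted for BRD2, BRD3, BRD4, c-Myc and PARP, with GAPDH as loading control.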

Mus musculus [5] = assay: In vivo induction of cereblon/cullin 4A-mediated BRD3 degradation in tumor of SCID mouse xenografted with human RS4:11 cells at 5 mg/kg, iv administered as single dose measured after 24 hrs by Western blot method; format: functional, organism-based
Outline: (§3)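 SCID mice bearing subcutaneous RS4;11 tumors received a single 5 mg/kg iv dose. Sacrificed at 1, 3, 6 and 24 h, with vehicle controls at 6 h, two mice per time point. Tumors ground in liquid nitrogen and lysed in CHAPS buffer, then immunoblotted for BRD2/3/4, c-Myc, PARP/cleaved PARP and caspase-3/cleaved caspase-3. Actin served as loading control.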

[6] = biological target: T3, Protein cereblon/Bromodomain-containing protein 4/Cullin-4A (Homo sapiens) (UniProt O60885+Q96SW2+Q13619); assay: Induction of cereblon/cullin 4A-mediated BRD4 degradation in human RS4:11 cells at 1 nM after 3 hrs in presence of NAE inhibitor MLN4924 by Western blot method; format: cell-based
[7] = biological target: T1, Protein cereblon/Bromodomain-containing protein 3/Cullin-4A (Homo sapiens); assay: Induction of cereblon/cullin 4A-mediated BRD3 degradation in human RS4:11 cells after 3 hrs by Western blot method; format: cell-based
Outline: (§4)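 RS4;11 cells (2 × 10⁶/well) treated for 3 h at the indicated concentrations. Lysed in RIPA with protease inhibitors and immunoblotted for BRD2, BRD3 and BRD4 with specific antibodies.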

Homo sapiens = organism: Homo sapiens; assay: Induction of cereblon/cullin 4A-mediated BET degradation in human RS4:11 cells assessed as downregulation of c-myc protein level at 0.1 nM after 24 hrs by Western blot method; format: cell-based; outline: as §2
[8] = biological target: T3, Protein cereblon/Bromodomain-containing protein 4/Cullin-4A (Homo sapiens); assay: Induction of cereblon/cullin 4A-mediated BRD4 degradation in human RS4:11 cells at 0.03 nM after 24 hrs by Western blot method; format: cell-based
Outline: (§5)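 Western blot of RS4;11 cells (2 × 10⁶ cells/well) in RPMI 1640 with 10% FBS, 37 °C, 5% CO₂, used within three months of thawing. Compound exposure was 3 h or 24 h at the indicated concentrations. Cells were lysed in RIPA with protease inhibitors, and BRD2, BRD3 and BRD4 were detected with specific antibodies, with GAPDH as loading control.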

[9] = biological target: T2, Protein cereblon/Bromodomain-containing protein 2/Cullin-4A (Homo sapiens); assay: Induction of cereblon/cullin 4A-mediated BRD2 degradation in human RS4:11 cells at 1 nM after 3 hrs in presence of BET inhibitor 4-((3-Cyclopropyl-1-ethyl-1H-pyrazol-5-yl)amino)-7-(3,5-dimethylisoxazol-4-yl)-6-methoxy-N-methyl-9H-pyrimido[4,5-b]-indole-2-carboxamide by Western blot method; format: cell-based
[10] = Drug metabolism in mouse liver microsomes assessed as N-butyl-4-(3-cyclopropyl-1-ethyl-1H-pyrazol-5-ylamino)-7-(3,5-dimethylisoxazol-4-yl)-6-methoxy-9H-pyrimido[4,5-b]indole-2-carboxamide formation at 10 uM after 20 to 40 mins in presence of beta-NADPH […]; format: ADME, microsome
[11] = biological target: T1, Protein cereblon/Bromodomain-containing protein 3/Cullin-4A (Homo sapiens); assay: Induction of cereblon/cullin 4A-mediated BRD3 degradation in human RS4:11 cells at 1 nM after 3 hrs in presence of proteosome inhibitor MG-132 by Western blot method; format: cell-based
[12] = biological target: T2, Protein cereblon/Bromodomain-containing protein 2/Cullin-4A (Homo sapiens); assay: Induction of cereblon/cullin 4A-mediated BRD2 degradation in human RS4:11 cells at 1 nM after 3 hrs in presence of cereblon inhibitor lenalidomide by Western blot method; format: cell-based
[13] = biological target: T2, Protein cereblon/Bromodomain-containing protein 2/Cullin-4A (Homo sapiens); assay: Induction of cereblon/cullin 4A-mediated BRD2 degradation in human RS4:11 cells at 1 nM after 3 hrs in presence of NAE inhibitor MLN4924 by Western blot method; format: cell-based
[14] = biological target: T1, Protein cereblon/Bromodomain-containing protein 3/Cullin-4A (Homo sapiens); assay: Induction of cereblon/cullin 4A-mediated BRD3 degradation in human RS4:11 cells at 1 nM after 3 hrs in presence of NAE inhibitor MLN4924 by Western blot method; format: cell-based
Mus musculus [15] = assay: Increase in caspase-3 cleavage in tumor of SCID mouse xenografted with human RS4:11 cells at 5 mg/kg administered as single dose measured up to 6 hrs by Western blot method; format: functional, organism-based; outline: as §3
Mus musculus [16] = assay: Increase in PARP cleavage in tumor of SCID mouse xenografted with human RS4:11 cells at 5 mg/kg administered as single dose measured up to 6 hrs by Western blot method; format: functional, organism-based; outline: as §3
[17] = biological target: T1, Protein cereblon/Bromodomain-containing protein 3/Cullin-4A (Homo sapiens); assay: Induction of cereblon/cullin 4A-mediated BRD3 degradation in human RS4:11 cells at 0.1 nM after 24 hrs by Western blot method; format: cell-based; outline: as §5
[18] = biological target: T1, Protein cereblon/Bromodomain-containing protein 3/Cullin-4A (Homo sapiens); assay: Induction of cereblon/cullin 4A-mediated BRD3 degradation in human RS4:11 cells at 1 nM after 3 hrs in presence of BET inhibitor 4-((3-Cyclopropyl-1-ethyl-1H-pyrazol-5-yl)amino)-7-(3,5-dimethylisoxazol-4-yl)-6-methoxy-N-methyl-9H-pyrimido[4,5-b]-indole-2-carboxamide by Western blot method; format: cell-based
[19] = biological target: T3, Protein cereblon/Bromodomain-containing protein 4/Cullin-4A (Homo sapiens); assay: Induction of cereblon/cullin 4A-mediated BRD4 degradation in human RS4:11 cells at 1 nM after 3 hrs in presence of cereblon inhibitor lenalidomide by Western blot method; format: cell-based
MOLM-13 [20] = assay: Induction of apoptosis in human MOLM13 cells at 3 to 10 nM after 24 hrs by Annexin-V/propidium iodide staining based flow cytometry; format: functional, cell-based; outline: as §1
[21] = Drug metabolism in mouse liver microsomes assessed as metabolite m2 formation at 10 uM after 20 to 40 mins in presence of beta-NADPH […]; format: ADME, microsome
[22] = biological target: T3, Protein cereblon/Bromodomain-containing protein 4/Cullin-4A (Homo sapiens); assay: Induction of cereblon/cullin 4A-mediated BRD4 degradation in human RS4:11 cells at 1 nM after 3 hrs in presence of proteosome inhibitor MG-132 by Western blot method; format: cell-based
[23] = biological target: T3, Protein cereblon/Bromodomain-containing protein 4/Cullin-4A (Homo sapiens); assay: Induction of cereblon/cullin 4A-mediated BRD4 degradation in human RS4:11 cells at 1 nM after 3 hrs in presence of BET inhibitor 4-((3-Cyclopropyl-1-ethyl-1H-pyrazol-5-yl)amino)-7-(3,5-dimethylisoxazol-4-yl)-6-methoxy-N-methyl-9H-pyrimido[4,5-b]-indole-2-carboxamide by Western blot method; format: cell-based
[24] = biological target: T2, Protein cereblon/Bromodomain-containing protein 2/Cullin-4A (Homo sapiens); assay: Induction of cereblon/cullin 4A-mediated BRD2 degradation in human RS4:11 cells after 3 hrs by Western blot method; format: cell-based; outline: as §4

T1 sequence (Q13619 whole entry, looked up): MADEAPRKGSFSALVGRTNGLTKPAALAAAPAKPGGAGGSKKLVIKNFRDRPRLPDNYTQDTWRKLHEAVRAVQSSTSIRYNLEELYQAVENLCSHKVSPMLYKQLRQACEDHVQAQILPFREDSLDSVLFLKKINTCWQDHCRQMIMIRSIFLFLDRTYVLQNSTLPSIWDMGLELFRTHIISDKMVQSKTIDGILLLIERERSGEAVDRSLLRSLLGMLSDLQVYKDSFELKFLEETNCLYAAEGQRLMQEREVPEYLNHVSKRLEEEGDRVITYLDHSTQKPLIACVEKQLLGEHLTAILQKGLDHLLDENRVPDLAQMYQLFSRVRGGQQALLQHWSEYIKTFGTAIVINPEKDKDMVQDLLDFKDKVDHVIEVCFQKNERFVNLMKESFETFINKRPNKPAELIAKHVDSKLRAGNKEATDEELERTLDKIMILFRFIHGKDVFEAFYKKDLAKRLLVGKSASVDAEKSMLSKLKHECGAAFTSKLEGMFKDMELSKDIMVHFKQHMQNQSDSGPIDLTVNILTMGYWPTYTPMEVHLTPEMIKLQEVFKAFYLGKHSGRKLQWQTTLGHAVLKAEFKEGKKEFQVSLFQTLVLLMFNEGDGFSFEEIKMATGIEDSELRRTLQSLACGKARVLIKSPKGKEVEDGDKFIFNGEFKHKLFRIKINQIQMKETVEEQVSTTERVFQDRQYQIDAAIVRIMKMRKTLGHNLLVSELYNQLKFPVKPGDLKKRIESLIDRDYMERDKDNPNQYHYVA
T1 sequence (Q15059 whole entry, looked up): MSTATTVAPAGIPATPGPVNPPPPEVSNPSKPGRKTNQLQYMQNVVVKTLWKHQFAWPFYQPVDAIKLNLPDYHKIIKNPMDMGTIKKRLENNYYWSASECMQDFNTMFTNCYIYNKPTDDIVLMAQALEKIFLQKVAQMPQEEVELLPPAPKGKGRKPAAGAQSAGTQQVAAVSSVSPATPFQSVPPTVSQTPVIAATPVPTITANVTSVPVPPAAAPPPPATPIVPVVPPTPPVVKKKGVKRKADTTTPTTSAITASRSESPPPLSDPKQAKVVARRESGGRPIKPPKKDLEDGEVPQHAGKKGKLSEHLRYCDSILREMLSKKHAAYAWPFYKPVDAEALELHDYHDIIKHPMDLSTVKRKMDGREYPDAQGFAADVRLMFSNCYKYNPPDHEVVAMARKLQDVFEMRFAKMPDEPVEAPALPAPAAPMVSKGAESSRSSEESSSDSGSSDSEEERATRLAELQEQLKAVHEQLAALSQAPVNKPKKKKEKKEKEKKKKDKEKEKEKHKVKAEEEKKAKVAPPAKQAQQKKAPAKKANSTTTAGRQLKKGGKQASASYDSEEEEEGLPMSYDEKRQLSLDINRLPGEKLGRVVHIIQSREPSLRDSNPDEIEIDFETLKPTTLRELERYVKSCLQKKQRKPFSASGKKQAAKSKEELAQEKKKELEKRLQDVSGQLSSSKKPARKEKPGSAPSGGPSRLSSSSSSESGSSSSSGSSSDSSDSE
T1 sequence (Q96SW2 whole entry, looked up): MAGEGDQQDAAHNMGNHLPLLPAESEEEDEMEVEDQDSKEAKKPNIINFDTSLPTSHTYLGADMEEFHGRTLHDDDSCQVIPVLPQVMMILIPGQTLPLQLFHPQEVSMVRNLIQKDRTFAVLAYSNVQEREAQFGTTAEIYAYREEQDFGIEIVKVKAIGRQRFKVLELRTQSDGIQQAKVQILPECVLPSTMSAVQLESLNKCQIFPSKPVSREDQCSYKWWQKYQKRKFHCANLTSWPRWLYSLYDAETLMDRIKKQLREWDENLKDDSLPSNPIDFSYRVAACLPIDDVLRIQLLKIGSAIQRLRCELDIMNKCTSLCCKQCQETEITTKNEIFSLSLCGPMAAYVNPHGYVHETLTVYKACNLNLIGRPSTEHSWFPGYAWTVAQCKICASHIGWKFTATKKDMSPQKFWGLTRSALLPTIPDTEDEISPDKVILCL
T2 sequence (P25440 whole entry, looked up): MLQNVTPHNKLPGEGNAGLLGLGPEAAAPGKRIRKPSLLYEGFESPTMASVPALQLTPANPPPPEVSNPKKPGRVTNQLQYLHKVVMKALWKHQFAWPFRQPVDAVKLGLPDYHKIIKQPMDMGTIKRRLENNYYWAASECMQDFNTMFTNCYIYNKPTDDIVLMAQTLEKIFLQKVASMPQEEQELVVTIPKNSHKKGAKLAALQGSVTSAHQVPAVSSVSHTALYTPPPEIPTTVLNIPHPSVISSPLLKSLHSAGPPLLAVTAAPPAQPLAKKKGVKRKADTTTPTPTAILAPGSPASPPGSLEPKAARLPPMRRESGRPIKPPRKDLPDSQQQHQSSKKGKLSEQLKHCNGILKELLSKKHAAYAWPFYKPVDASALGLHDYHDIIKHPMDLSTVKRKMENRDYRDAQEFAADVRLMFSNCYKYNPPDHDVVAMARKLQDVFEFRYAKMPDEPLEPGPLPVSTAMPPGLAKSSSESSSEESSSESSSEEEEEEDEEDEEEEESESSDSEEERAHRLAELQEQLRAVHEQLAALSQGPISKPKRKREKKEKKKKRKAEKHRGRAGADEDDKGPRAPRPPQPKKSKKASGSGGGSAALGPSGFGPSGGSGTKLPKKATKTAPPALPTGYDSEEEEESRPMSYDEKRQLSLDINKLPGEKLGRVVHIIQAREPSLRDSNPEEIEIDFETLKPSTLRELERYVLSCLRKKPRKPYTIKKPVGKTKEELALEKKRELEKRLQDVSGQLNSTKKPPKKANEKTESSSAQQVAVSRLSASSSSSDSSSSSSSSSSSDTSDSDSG
T2 sequence (Q13619 whole entry, looked up): as the sequence (Q13619 whole entry, looked up) above
T2 sequence (Q96SW2 whole entry, looked up): as the sequence (Q96SW2 whole entry, looked up) above

CCn1nc(C2CC2)cc1Nc1nc(C(=O)NCCCCCc2cccc3c2CN(C2CCC(=O)NC2=O)C3=O)nc2[nH]c3cc(-c4c(C)noc4C)c(OC)cc3c12 (stereo unspecified)
active: Activity (RS4-11) Dose-dependent effect | Activity (MOLM-13 [1]) Dose-dependent effect | Activity [4] | Activity (Mus musculus [5]) | Activity [7] Dose-dependent effect | Activity (Homo sapiens) | Activity [8] | Activity (Mus musculus [15]) | Activity (Mus musculus [16]) | Activity [17] | Activity (MOLM-13 [20]) | Activity [24] Dose-dependent effect
Metabolite_Detected: Drug metabolism [3] | Drug metabolism [10] | Drug metabolism [21]
inactive: Activity [2] | Activity [6] | Activity [9] | Activity [11] | Activity [12] | Activity [13] | Activity [14] | Activity [18] | Activity [19] | Activity [22] | Activity [23]
